Test system: Fibroblast
Assay: Multiplex assay against human fibroblast
Assay type: toxicity, cell-based
Outline: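 Live cells were stained at seeding with Hoechst33342, BioTracker Green Microtubule Cytoskeleton Dye, MitoTracker Red and Annexin V Alexa Fluor 680, then imaged on a CQ1 microscope at 37°C and 5% CO2 after compound addition. CellPathfinder machine-learning gating split cells into Hoechst high-intensity objects or normal cells. Normal cells were split into healthy, pyknosed or fragmented nuclei, and pyknosed cells into mitotic or apoptotic. Tubulin, mitochondrial-mass and membrane-permeability phenotypes are per cents of healthy-nucleus cells.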

[1] = 12 h, 1 µM, compound concentration 1 uM, replicate 1
[2] = 12 h, 1 µM, compound concentration 1 uM, replicate 2
[3] = 12 h, 10 µM, compound concentration 10 uM, replicate 1
[4] = 12 h, 10 µM, compound concentration 10 uM, replicate 2
[5] = 24 h, 1 µM, compound concentration 1 uM, replicate 1
[6] = 24 h, 1 µM, compound concentration 1 uM, replicate 2
[7] = 24 h, 10 µM, compound concentration 10 uM, replicate 1
[8] = 24 h, 10 µM, compound concentration 10 uM, replicate 2
[9] = 48 h, 1 µM, compound concentration 1 uM, replicate 1
[10] = 48 h, 1 µM, compound concentration 1 uM, replicate 2
[11] = 48 h, 10 µM, compound concentration 10 uM, replicate 1
[12] = 48 h, 10 µM, compound concentration 10 uM, replicate 2

S=C(NCCCc1c[nH]cn1)NCCCN(Cc1ccc(Cl)c(Cl)c1)c1ccc(Br)cn1
Population Apoptotic (%) [1]: 52% | Population Fragmented Nuclei (%) [1]: 28% | Population Healthy Nuclei (%) [1]: 42% | Population Hoechst High Intensity Objects (%) [1]: 13% | Population Membrane Permeable-Phenotype (%) [1]: 28% | Population Mitochondria Different-Phenotype (%) [1]: 11% | Population Mitotic Cells (%) [1]: 47% | Population Normal (%) [1]: 86% | Population Pyknosed Nuclei (%) [1]: 28% | Population Tubulin-Different-Phenotype (%) [1]: 55% | Total Cell Count [1]: 140 | Population Apoptotic (%) [2]: 0% | Population Fragmented Nuclei (%) [2]: 17% | Population Healthy Nuclei (%) [2]: 82% | Population Hoechst High Intensity Objects (%) [2]: 15% | Population Membrane Permeable-Phenotype (%) [2]: 8% | Population Mitochondria Different-Phenotype (%) [2]: 8% | Population Mitotic Cells (%) [2]: 0% | Population Normal (%) [2]: 84% | Population Pyknosed Nuclei (%) [2]: 0% | Population Tubulin-Different-Phenotype (%) [2]: 4% | Total Cell Count [2]: 79 | Population Apoptotic (%) [3]: 46% | Population Fragmented Nuclei (%) [3]: 18% | Population Healthy Nuclei (%) [3]: 8% | Population Hoechst High Intensity Objects (%) [3]: 20% | Population Membrane Permeable-Phenotype (%) [3]: 66% | Population Mitochondria Different-Phenotype (%) [3]: 11% | Population Mitotic Cells (%) [3]: 53% | Population Normal (%) [3]: 79% | Population Pyknosed Nuclei (%) [3]: 72% | Population Tubulin-Different-Phenotype (%) [3]: 88% | Total Cell Count [3]: 133 | Population Apoptotic (%) [4]: 93% | Population Fragmented Nuclei (%) [4]: 25% | Population Healthy Nuclei (%) [4]: 2% | Population Hoechst High Intensity Objects (%) [4]: 11% | Population Membrane Permeable-Phenotype (%) [4]: 100% | Population Mitochondria Different-Phenotype (%) [4]: 100% | Population Mitotic Cells (%) [4]: 6% | Population Normal (%) [4]: 88% | Population Tubulin-Different-Phenotype (%) [4]: 100% | Total Cell Count [4]: 33 | Population Apoptotic (%) [5]: 66% | Population Fragmented Nuclei (%) [5]: 32% | Population Healthy Nuclei (%) [5]: 48% | Population Hoechst High Intensity Objects (%) [5]: 17% | Population Membrane Permeable-Phenotype (%) [5]: 19% | Population Mitochondria Different-Phenotype (%) [5]: 11% | Population Mitotic Cells (%) [5]: 33% | Population Normal (%) [5]: 82% | Population Pyknosed Nuclei (%) [5]: 18% | Population Tubulin-Different-Phenotype (%) [5]: 64% | Total Cell Count [5]: 154 | Population Apoptotic (%) [6]: 0% | Population Fragmented Nuclei (%) [6]: 19% | Population Healthy Nuclei (%) [6]: 80% | Population Hoechst High Intensity Objects (%) [6]: 8% | Population Membrane Permeable-Phenotype (%) [6]: 16% | Population Mitochondria Different-Phenotype (%) [6]: 8% | Population Mitotic Cells (%) [6]: 0% | Population Normal (%) [6]: 91% | Population Pyknosed Nuclei (%) [6]: 0% | Population Tubulin-Different-Phenotype (%) [6]: 20% | Total Cell Count [6]: 79 | Population Apoptotic (%) [7]: 53% | Population Fragmented Nuclei (%) [7]: 24% | Population Healthy Nuclei (%) [7]: 15% | Population Hoechst High Intensity Objects (%) [7]: 21% | Population Membrane Permeable-Phenotype (%) [7]: 56% | Population Mitochondria Different-Phenotype (%) [7]: 18% | Population Mitotic Cells (%) [7]: 46% | Population Normal (%) [7]: 78% | Population Pyknosed Nuclei (%) [7]: 60% | Population Tubulin-Different-Phenotype (%) [7]: 93% | Total Cell Count [7]: 133 | Population Apoptotic (%) [8]: 100% | Population Fragmented Nuclei (%) [8]: 12% | Population Healthy Nuclei (%) [8]: 24% | Population Hoechst High Intensity Objects (%) [8]: 25% | Population Membrane Permeable-Phenotype (%) [8]: 94% | Population Mitochondria Different-Phenotype (%) [8]: 88% | Population Mitotic Cells (%) [8]: 0% | Population Normal (%) [8]: 74% | Population Pyknosed Nuclei (%) [8]: 62% | Population Tubulin-Different-Phenotype (%) [8]: 88% | Total Cell Count [8]: 34 | Population Apoptotic (%) [9]: 57% | Population Fragmented Nuclei (%) [9]: 50% | Population Healthy Nuclei (%) [9]: 39% | Population Hoechst High Intensity Objects (%) [9]: 20% | Population Membrane Permeable-Phenotype (%) [9]: 24% | Population Mitochondria Different-Phenotype (%) [9]: 1% | Population Mitotic Cells (%) [9]: 42% | Population Normal (%) [9]: 79% | Population Pyknosed Nuclei (%) [9]: 9% | Population Tubulin-Different-Phenotype (%) [9]: 36% | Total Cell Count [9]: 184 | Population Apoptotic (%) [10]: 50% | Population Fragmented Nuclei (%) [10]: 40% | Population Healthy Nuclei (%) [10]: 58% | Population Hoechst High Intensity Objects (%) [10]: 21% | Population Membrane Permeable-Phenotype (%) [10]: 23% | Population Mitochondria Different-Phenotype (%) [10]: 0% | Population Mitotic Cells (%) [10]: 50% | Population Normal (%) [10]: 78% | Population Pyknosed Nuclei (%) [10]: 1% | Population Tubulin-Different-Phenotype (%) [10]: 63% | Total Cell Count [10]: 220 | Population Apoptotic (%) [11]: 58% | Population Fragmented Nuclei (%) [11]: 34% | Population Healthy Nuclei (%) [11]: 25% | Population Hoechst High Intensity Objects (%) [11]: 34% | Population Membrane Permeable-Phenotype (%) [11]: 39% | Population Mitochondria Different-Phenotype (%) [11]: 26% | Population Mitotic Cells (%) [11]: 41% | Population Normal (%) [11]: 65% | Population Pyknosed Nuclei (%) [11]: 40% | Population Tubulin-Different-Phenotype (%) [11]: 91% | Total Cell Count [11]: 137 | Population Apoptotic (%) [12]: 80% | Population Fragmented Nuclei (%) [12]: 37% | Population Healthy Nuclei (%) [12]: 16% | Population Hoechst High Intensity Objects (%) [12]: 33% | Population Membrane Permeable-Phenotype (%) [12]: 77% | Population Mitochondria Different-Phenotype (%) [12]: 0% | Population Mitotic Cells (%) [12]: 20% | Population Normal (%) [12]: 66% | Population Pyknosed Nuclei (%) [12]: 46% | Population Tubulin-Different-Phenotype (%) [12]: 100% | Total Cell Count [12]: 81

Source: ChEMBL document CHEMBL4689842, “EUbOPEN Chemogenomics Library wave 1” (2021)
